Measurements taken from ChEMBL document CHEMBL3769393, “Chiral pool synthesis and biological evaluation of C-furanosidic and acyclic LpxC inhibitors” (Eur J Med Chem, 2016).

What was measured:
[1] = tested on: Escherichia coli; test: Antibacterial activity against Escherichia coli BL21(DE3) cells assessed as diameter of zone of growth inhibition after overnight incubation at 37 degC by agar disc diffusion clearance assay; assay type: functional
Summary of the method: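 Overnight LB broth cultures (37 °C, 200 rpm); 150 µL spread on LB agar. 6 mm filter discs loaded with 15 µL of 10 mM compound in DMSO. DMSO disc as negative control, CHIR-090 as positive control. Plates kept overnight at 37 °C, then diameter of the growth-inhibition zone measured.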

[2] = Inhibition of Escherichia coli BL21(DE3) LpxC C63A mutant using UDP-3-O-(R-3-hydroxymyristoyl)-N-acetylglucosamine as substrate incubated for 30 mins by o-phthaldialdehyde-2-mercaptoethanol based fluorescence assay
[3] = tested on: Escherichia coli; test: Antibacterial activity against envA mutant Escherichia coli D22 cells assessed as diameter of zone of growth inhibition after overnight incubation at 37 degC by agar disc diffusion clearance assay; assay type: functional
Summary of the method: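 E. coli D22 (defective strain) grown overnight in LB broth at 37 °C, 200 rpm; 150 µL of overnight suspension spread on LB agar. 6 mm filter paper discs loaded with 15 µL compound (10 mM in DMSO); DMSO disc as negative control, CHIR-090 as positive control. Plates incubated overnight at 37 °C; growth-inhibition zone diameter measured.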

[4] = Inhibition of Escherichia coli BL21(DE3) LpxC C63A mutant using UDP-3-O-(R-3-hydroxymyristoyl)-N-acetylglucosamine as substrate incubated for 30 mins by Cheng-Prusoff equation analysis

| SMILES | diameter of the inhibition zone (DIZ) [1] | IC50 [2] | diameter of the inhibition zone (DIZ) [3] | Ki [4] |
| --- | --- | --- | --- | --- |
| O=C(NO)[C@H]1O[C@@H](c2ccc(C#Cc3ccc(CN4CCOCC4)cc3)cc2)[C@@H](O)[C@H]1O | <6 mm | > 200 µM | 13.2 mm | > 27.6 µM |
| O=C(NO)c1ccc(-c2ccc(C#Cc3ccccc3)cc2)o1 | <6 mm | – | 8 mm | – |
| O=C(NO)[C@@H]1O[C@H](c2ccc(C#CC#Cc3ccccc3)cc2)[C@@H](O)[C@H]1O | 10.7 mm | 5 µM | 14.5 mm | 0.69 µM |
| O=C(NO)[C@H](CO)O[C@H](CO)c1ccc(C#CC#Cc2ccccc2)cc1 | 13.7 mm | 1.7 µM | 21.3 mm | 0.23 µM |
| CC1(C)O[C@@H]2[C@H](O1)[C@H](c1ccc(C#Cc3ccc(CN4CCOCC4)cc3)cc1)O[C@@H]2C(=O)NO | <6 mm | > 200 µM | 14.7 mm | > 27.6 µM |
| O=C(NO)[C@H](CO)O[C@@H](CO)c1ccc(C#Cc2ccc(CN3CCOCC3)cc2)cc1 | 14.3 mm | 21 µM | 27.9 mm | 2.9 µM |
| CO[C@H]1[C@@H](O)[C@@H](C(=O)NO)O[C@H]1c1ccc(C#Cc2ccc(CN3CCOCC3)cc2)cc1 | <6 mm | > 200 µM | 20.5 mm | > 27.6 µM |
| O=C(NO)[C@H]1O[C@@H](c2ccc(C#Cc3ccccc3)cc2)[C@@H](O)[C@H]1O | <6 mm | > 200 µM | 6.5 mm | > 27.6 µM |
| O=C(NO)[C@@H](CO)O[C@@H](CO)c1ccc(C#CC#Cc2ccccc2)cc1 | 7.1 mm | 20 µM | 10.5 mm | 2.7 µM |
| O=C(NO)[C@@H]1O[C@@H](c2ccc(C#Cc3ccc(CN4CCOCC4)cc3)cc2)[C@@H](O)[C@H]1O | <6 mm | 10 µM | 22.1 mm | 1.4 µM |
| O=C(NO)[C@H](CO)O[C@H](CO)c1ccc(C#Cc2ccc(CN3CCOCC3)cc2)cc1 | 9.6 mm | 2.6 µM | 20.4 mm | 0.35 µM |
| O=C(NO)[C@@H](CO)O[C@@H](CO)c1ccc(C#Cc2ccccc2)cc1 | <6 mm | > 200 µM | 9.3 mm | > 27.6 µM |
| O=C(NO)[C@H]1O[C@@H](c2ccc(C#CC#Cc3ccccc3)cc2)[C@@H](O)[C@H]1O | <6 mm | 32 µM | 9 mm | 4.4 µM |
| O=C(NO)[C@@H](CO)O[C@@H](CO)c1ccc(C#Cc2ccc(CN3CCOCC3)cc2)cc1 | <6 mm | 180 µM | 20.3 mm | 25 µM |
| O=C(NO)[C@@H]1O[C@H](c2ccc(C#Cc3ccccc3)cc2)[C@@H](O)[C@H]1O | <6 mm | > 200 µM | 16.3 mm | > 27.6 µM |
| O=C(NO)[C@H](CO)O[C@@H](CO)c1ccc(C#CC#Cc2ccccc2)cc1 | 9 mm | 4.4 µM | 18 mm | 0.6 µM |
| O=C(NO)[C@H](CO)O[C@@H](CO)c1ccc(C#Cc2ccccc2)cc1 | 6.8 mm | 150 µM | 21.3 mm | 21 µM |
| O=C(NO)[C@@H]1O[C@@H](c2ccc(C#CC#Cc3ccccc3)cc2)[C@@H](O)[C@H]1O | <6 mm | 15 µM | 15.7 mm | 2.1 µM |
| O=C(NO)[C@H](CO)O[C@H](CO)c1ccc(C#Cc2ccccc2)cc1 | <6 mm | > 200 µM | 16.2 mm | > 27.6 µM |
| O=C(NO)[C@@H](CO)O[C@H](CO)c1ccc(C#Cc2ccc(CN3CCOCC3)cc2)cc1 | 16 mm | 8 µM | 26.1 mm | 1.1 µM |
| O=C(NO)[C@@H]1O[C@H](c2ccc(C#Cc3ccc(CN4CCOCC4)cc3)cc2)[C@@H](O)[C@H]1O | <6 mm | 42 µM | – | 5.8 µM |
| O=C(NO)[C@H]1O[C@H](c2ccc(C#Cc3ccc(CN4CCOCC4)cc3)cc2)[C@@H](O)[C@H]1O | 9.8 mm | 34 µM | 20.2 mm | 4.7 µM |
| O=C(NO)[C@@H]1C[C@H](O)[C@H](c2ccc(C#Cc3ccc(CN4CCOCC4)cc3)cc2)O1 | <6 mm | 87 µM | 15.3 mm | 12 µM |
| CO[C@@H]1[C@H](O)[C@H](c2ccc(C#Cc3ccc(CN4CCOCC4)cc3)cc2)O[C@@H]1C(=O)NO | <6 mm | > 200 µM | 11.7 mm | > 27.6 µM |
| O=C(NO)[C@@H]1O[C@@H](c2ccc(C#Cc3ccccc3)cc2)[C@@H](O)[C@H]1O | <6 mm | 24 µM | 18 mm | 3.3 µM |
| O=C(NO)[C@H]1O[C@H](c2ccc(C#Cc3ccccc3)cc2)[C@@H](O)[C@H]1O | 6.8 mm | 43 µM | 13.6 mm | 5.9 µM |
